{"data": "Assay results from different studies", "CYP1A1": "Cytochrome P450 1A1 (CYP1A1, Homo sapiens, UniProt P04798)", "note": "Compare with care: the assays were run in different laboratories."}
{"Compound": "CC(C)=CCc1c(O)cc(O)c2c1O[C@H](c1ccc(O)cc1)CC2=O", "target": "CYP1A1", "test": "enzyme activity, inhibitor, fluorescence", "conditions": "15 min, pH 7.4", "Ki": "200 nM"}
{"Compound": "C#Cc1cccc(-c2cc(=O)c3ccccc3o2)c1", "target": "CYP1A1", "test": "enzyme activity, inhibitor, fluorescence", "conditions": "6 min, pH 7.6", "Ki": "41 nM"}
{"Compound": "CC[C@H](C)[C@H](NC(=O)[C@H](CCCCN)NC(=O)[C@H](CCCNC(=N)N)NC(=O)[C@H](CC(C)C)NC(=O)[C@H](CCC(N)=O)NC(=O)[C@H](C)NC(=O)[C@H](C)NC(=O)[C@H](Cc1ccccc1)NC(=O)[C@H](CCC(=O)O)NC(=O)[C@@H]1CCCN1C(=O)[C@@H]1CCCN1C(=O)[C@H](CC(C)C)NC(=O)[C@H](CCC(=O)O)NC(=O)[C@H](C)NC(C)=O)C(=O)NCC(=O)N[C@@H](CC(=O)O)C(=O)N[C@@H](CCCCN)C(=O)N[C@H](C(=O)N[C@@H](Cc1ccc(O)cc1)C(=O)N[C@@H](CS)C(N)=O)C(C)C", "target": "Bcl-2-like protein 2 (BCL2L2, Homo sapiens, UniProt Q92843)", "test": "ligand displacement, FP", "Ki": "~14000 nM"}
{"Compound": "CCc1cc(O)c(Oc2ccc(C(N)=O)cc2F)cc1F", "target": "Enoyl-[acyl-carrier-protein] reductase [NADPH] FabI (Staphylococcus aureus, UniProt Q6GI75)", "test": "enzyme activity, inhibitor", "Ki": "0.08 nM"}
{"Compound": "C#Cc1ccc(-c2cc(=O)c3ccccc3o2)cc1", "target": "CYP1A1", "test": "enzyme activity, inhibitor, fluorescence", "conditions": "6 min, pH 7.6", "Ki": "39 nM"}
{"Compound": "CC[C@H](C)[C@H](NC(=O)[C@H](CCC(=O)O)NC(=O)[C@H](CC(=O)O)NC(=O)CNC(=O)[C@H](CC(C)C)NC(=O)[C@H](CCCNC(=N)N)NC(=O)[C@H](CCCNC(=N)N)NC(=O)[C@H](CC(C)C)NC(=O)CNC(=O)[C@H](CCC(N)=O)NC(=O)[C@@H](NC(=O)[C@H](CCSC)NC(=O)[C@H](Cc1c[nH]c2ccccc12)NC(=O)[C@@H](NC(=O)[C@H](CCC(=O)O)NC(=O)[C@@H]1CCCN1C(=O)[C@H](CCCNC(=N)N)NC(C)=O)[C@@H](C)CC)[C@@H](C)O)C(=O)N[C@@H](CC(N)=O)C(=O)N[C@@H](C)C(=O)N[C@@H](Cc1ccc(O)cc1)C(=O)N[C@@H](Cc1ccc(O)cc1)C(=O)N[C@@H](C)C(=O)N[C@@H](CCCNC(=N)N)C(N)=O", "target": "Apoptosis regulator Bcl-2 (BCL2, Homo sapiens, UniProt P10415)", "test": "ligand displacement, FP", "Ki": "~2900 nM"}
{"Compound": "C[C@H]1Oc2cc(cnc2N)-c2c(nn(C)c2C#N)CN(C)C(=O)c2ccc(F)cc21", "target": "Dual specificity mitogen-activated protein kinase kinase 1 (MAP2K1, Homo sapiens, UniProt Q02750)", "test": "cell-free assay", "conditions": "lysate", "Ki": "128 nM"}
{"Compound": "O=C(O)CCC(NC(=O)NC(CCCCNC(=O)CCCCCCC(=O)NC(CCCCNC(=O)CN1CCN(CC(=O)O)CCN(CC(=O)O)CCN(CC(=O)O)CC1)C(=O)OCc1ccccc1)C(=O)O)C(=O)O (centres unmarked)", "target": "Glutamate carboxypeptidase 2 (FOLH1, Homo sapiens, UniProt Q04609)", "test": "enzyme activity, inhibitor, fluorescence", "Ki": "2.9 nM"}
